A selection: hits, their analogues and other compounds. The true share with any hit is near 5.8%.
WT yeast gro inh: growth inhibition of WT yeast, mitochondrial fusion screen | mitochondrial fusion phenotypic screen, WT strain | 190,000 tested, 2.1% active | inhibition, % at 10 µM; in the data active = inhibition above about 58%; tested in S. cerevisiae
p47phox inh: p47phox (human) inhibition; P14598; p47phox/p22phox peptide binding, fluorescence polarization, 2 h; inhibition, % at 24.7 µM; 220,000 tested, 0.53% active;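 active = inhibition above about 30%, limit read from the data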
Target sequence (P14598 whole entry, looked up): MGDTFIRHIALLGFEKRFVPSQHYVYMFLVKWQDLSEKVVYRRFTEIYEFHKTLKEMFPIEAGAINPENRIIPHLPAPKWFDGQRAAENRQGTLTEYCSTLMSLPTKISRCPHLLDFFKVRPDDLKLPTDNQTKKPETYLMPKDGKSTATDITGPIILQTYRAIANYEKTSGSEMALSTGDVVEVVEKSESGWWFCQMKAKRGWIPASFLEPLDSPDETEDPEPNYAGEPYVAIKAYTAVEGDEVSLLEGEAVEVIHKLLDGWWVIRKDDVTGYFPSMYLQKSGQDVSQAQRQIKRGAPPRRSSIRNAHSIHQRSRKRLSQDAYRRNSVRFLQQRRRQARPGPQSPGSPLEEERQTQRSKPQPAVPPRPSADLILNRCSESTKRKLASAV
RBBP9 inh: human RBBP9 hydrolase inhibition; O75884; recombinant RBBP9, FP-Rh probe fluorescence polarization; inhibition, % at 7.94 µM; 220,000 tested, 0.2% active; AID 1515;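 active = inhibition above the campaign mean of all tested compounds plus 3 SD, cut at about 14% in these data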
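System: RBBP9 protein / Quantity: 2.5 µM RBBP9 dispensing solution, before mixing / Also added: Serine-hydrolase probe FP-Rh, 375 nM pre-mixing / Dosing: 7.94 µM single dose, 0.794% DMSO / Timing: enzyme-compound preincubation 30 min, then probe labeling 45 min, 25 °C / Signal: FP readout at 525/598 nm / Controls: DMSO-treated enzyme wells and wells lacking RBBP9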
ROMK mod: human ROMK K+ channel modulation, primary screen | B-score at 10 µM | 130,000 tested, 2% active | Tet-inducible ROMK, thallium flux fluorescence; actives lie on both sides | AID 1918;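 active = signal ratio slope over the read window, or its plate-corrected B-score, at least 3 SD from the plate mean, either direction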;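 note: B-score of the F/F0 ratio slope over 7 to 12 s after thallium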
KCC2 mod: modulates chloride dependent transport by human KCC2. Q9H2X9. KCC2 cells, thallium flux FluoZin-2 fluorescence. B-score of Tl+ flux slope (higher = more flux/activation; lower = inhibition) at 10 µM. 190,000 tested, 2.2% active. AID 1456;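 active = thallium flux slope and its plate-corrected score both differing from the plate sample mean at a set confidence after two filtering rounds, in either direction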;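 note: slope of fluorescence scaled to starting intensity during 10 to 20 s after thallium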
14-3-3 Bad PPI: disrupts binding of bovine 14-3-3 zeta to phospho-Bad peptide. 220,000 tested, 0.71% active. inhibition, % at 21.7 µM. TR-FRET 14-3-3zeta/Dy647-pBad peptide displacement, 1 h. P63103. AID 781;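 active = inhibition above about 70%, limit read from the data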
Target sequence (P63103 whole entry, looked up): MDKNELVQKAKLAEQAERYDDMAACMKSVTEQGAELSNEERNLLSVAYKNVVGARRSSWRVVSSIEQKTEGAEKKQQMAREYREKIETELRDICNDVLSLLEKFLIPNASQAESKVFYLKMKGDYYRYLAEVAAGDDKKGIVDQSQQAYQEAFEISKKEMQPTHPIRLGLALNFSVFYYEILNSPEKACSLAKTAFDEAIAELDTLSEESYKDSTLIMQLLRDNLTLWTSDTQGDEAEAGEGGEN
KCC2 secondary: KCC2 (human) modulation, secondary assay; shares compounds with KCC2 mod; HEK293-KCC2, thallium flux, FluoZin2 fluorescence; hits give high values; normalised thallium flux (F/F0 slope) at 10 µM; 3,700 tested, 15% active;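 active = thallium flux slope above the same plate's solvent-only control mean plus 3 SD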
KCC2 bumet counter: thallium flux despite bumetanide block in KCC2 cells, secondary assay 3; shares compounds with KCC2 mod; normalized thallium flux at 10 µM; AID 1714; 3,700 tested, 49% active; HEK293-KCC2 + bumetanide/ouabain, thallium flux FluoZin2; hits give high values;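 active = thallium entry rate above the same plate's blocked-transporter control wells by more than 3 SD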;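 note: raw slope of fluorescence over initial fluorescence between 10 and 20 s after thallium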
KCC2 secondary2: confirmation of human KCC2 transport modulators | shares compounds with KCC2 mod | HEK293-KCC2, thallium flux FluoZin2 fluorescence; actives lie on both sides; F/F0 rise rate, 10–20 s post-thallium | normalized thallium flux at 10 µM | 3,700 tested, 23% active;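 active = thallium flux slope more than 3 SD above or below the plate's solvent-only control mean, mostly below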
HEK293 Tl flux: parental HEK flux effect, counter-screen; HEK293 parental cells, thallium flux FluoZin2, ouabain; baseline-ratio fluorescence slope, 10–20 s after thallium; shares compounds with KCC2 mod; 3,700 tested, 46% active; thallium flux rate (normalised fluorescence) at 10 µM;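 active = thallium flux rate significantly above the same plate's solvent-only control wells, beyond their mean plus 3 SD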
KCC2 retest ouab: KCC2 (human) modulation, ouabain retest | raw Tl+ flux slope (below DMSO = inhibition, above = activation) at 10 µM | shares compounds with KCC2 mod | HEK293-KCC2, thallium flux FluoZin2 fluorescence; bidirectional: low = inhibitor, high = activator | AID 1717 | 3,700 tested, 48% active;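 active = thallium flux slope beyond 3 SD from same-plate DMSO control mean in most replicates, usually higher, sometimes lower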;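 note: slope of initial-normalized fluorescence between seconds 10 and 20 after thallium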
HEK293 Tl flux2: acts in parental HEK cells, second KCC2 counter-screen; shares compounds with KCC2 mod; HEK293 parental, thallium flux FluoZin-2 fluorescence slope; thallium flux slope at 10 µM; 3,700 tested, 33% active;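 active = thallium flux slope above the same plate's solvent-control mean plus 3 SD in both duplicate wells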;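 note: run without ouabain in cells lacking the KCC2 cotransporter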
Hits are given with their value.

What do the screens show for `Cc1cc[n+]2n1CC(O)C2` (stereo unspecified)?
p47phox inh: inactive; RBBP9 inh: inactive; ROMK mod: inactive; KCC2 mod: inactive; 14-3-3 Bad PPI: inactive

How did CCN(CC)CCNc1nc(-c2ccco2)c2c(c1C#N)CC(C)(C)OC2 do in these assays?
WT yeast gro inh: inactive; p47phox inh: inactive; RBBP9 inh: inactive; ROMK mod: inactive; KCC2 mod: inactive; 14-3-3 Bad PPI: inactive

What do the screens show for `Cc1nc2cc(C)c(C)cc2s1`?
WT yeast gro inh: inactive; p47phox inh: inactive; RBBP9 inh: inactive; ROMK mod: inactive; KCC2 mod: inactive; 14-3-3 Bad PPI: inactive

How did Cc1cc(C)c2cc(C(=O)Nc3ccc4c(c3)OCO4)[nH]c2c1 do in these assays?
p47phox inh: inactive; RBBP9 inh: inactive; ROMK mod: inactive; KCC2 mod: inactive; 14-3-3 Bad PPI: inactive

How did O=C(Cc1csc(-c2ccccc2)n1)NCc1ccc(F)cc1 do in these assays?
WT yeast gro inh: inactive; p47phox inh: inactive; RBBP9 inh: inactive; KCC2 mod: -5.2; 14-3-3 Bad PPI: inactive; KCC2 secondary: inactive; KCC2 bumet counter: inactive; KCC2 secondary2: 0.03; HEK293 Tl flux: inactive; KCC2 retest ouab: 0.016; HEK293 Tl flux2: inactive

Results for CCCCC1CCC(c2nc(-c3ccccn3)no2)CC1 (stereo unspecified) ?
WT yeast gro inh: inactive; p47phox inh: inactive; RBBP9 inh: inactive; KCC2 mod: inactive; 14-3-3 Bad PPI: inactive

What do the screens show for `S=C(Nc1ccccc1)Nc1nc2ccccc2n1CCOc1ccc(Br)cc1`?
WT yeast gro inh: inactive; p47phox inh: inactive; RBBP9 inh: inactive; KCC2 mod: 3.39; 14-3-3 Bad PPI: inactive; KCC2 secondary: inactive; KCC2 bumet counter: 0.0316; KCC2 secondary2: inactive; HEK293 Tl flux: 0.0101; KCC2 retest ouab: inactive; HEK293 Tl flux2: inconclusive

What do the screens show for `COc1ccc(-n2cccc2/C=C2\C(=N)N3N=C(C(C)C)SC3=NC2=O)cc1`?
WT yeast gro inh: inactive; p47phox inh: inactive; RBBP9 inh: inactive; ROMK mod: inactive; KCC2 mod: inactive; 14-3-3 Bad PPI: inactive

Results for O=C1NC(=S)S/C1=C/c1ccc(Oc2cnccn2)cc1 ?
WT yeast gro inh: inactive; p47phox inh: inactive; RBBP9 inh: inactive; ROMK mod: inactive; 14-3-3 Bad PPI: inactive; KCC2 secondary: 0.0123; KCC2 bumet counter: 0.0384; KCC2 secondary2: inactive; HEK293 Tl flux: 0.0117; KCC2 retest ouab: 0.0367; HEK293 Tl flux2: inconclusive

What do the screens show for `O=S(=O)(NCc1csc(-c2cccs2)n1)c1ccc(Cl)cc1`?
p47phox inh: inactive; RBBP9 inh: inactive; KCC2 mod: -5.1; 14-3-3 Bad PPI: inactive; KCC2 secondary: inconclusive; KCC2 bumet counter: inconclusive; KCC2 secondary2: 0.019; HEK293 Tl flux: 0.005; KCC2 retest ouab: 0.01; HEK293 Tl flux2: inconclusive

Results for NC(=S)N=Nc1c(O)n(CCCl)c2ccc(Br)cc12 ?
p47phox inh: inactive; RBBP9 inh: inactive; ROMK mod: inactive; KCC2 mod: 28.7; 14-3-3 Bad PPI: inactive; KCC2 secondary: 0.0165; KCC2 bumet counter: 0.0693; KCC2 secondary2: inactive; HEK293 Tl flux: 0.0301; KCC2 retest ouab: 0.0418; HEK293 Tl flux2: 0.0147

What do the screens show for `COc1ccc(NC(=O)c2ccc(S(=O)(=O)N3CCOCC3)o2)cc1`?
p47phox inh: inactive; RBBP9 inh: inactive; KCC2 mod: inactive; 14-3-3 Bad PPI: inactive

How did COc1ccc(C(=O)CSc2nc3[nH]ncc3c(=O)[nH]2)cc1 do in these assays?
WT yeast gro inh: inactive; p47phox inh: inactive; RBBP9 inh: inactive; ROMK mod: inactive; KCC2 mod: inactive; 14-3-3 Bad PPI: inactive

Results for Cc1ccc(Nc2nc(-c3ccc(C)cc3)c(CC(=O)O)s2)cc1 ?
WT yeast gro inh: inactive; p47phox inh: inactive; RBBP9 inh: inactive; ROMK mod: inactive; KCC2 mod: -3.19; 14-3-3 Bad PPI: inactive; KCC2 secondary: inactive; KCC2 bumet counter: 0.00909; KCC2 secondary2: inactive; HEK293 Tl flux: inactive; KCC2 retest ouab: inactive; HEK293 Tl flux2: inactive

Results for COC(=O)c1ccc(C2c3c(n[nH]c3C)C(=O)N2c2ccc(C)cc2)cc1 (stereo unspecified) ?
WT yeast gro inh: inactive; p47phox inh: inactive; RBBP9 inh: inactive; KCC2 mod: inactive; 14-3-3 Bad PPI: inactive

How did CN(C)C(=S)NC(=O)c1cccc(Cl)c1 do in these assays?
WT yeast gro inh: inactive; p47phox inh: inactive; RBBP9 inh: inactive; ROMK mod: inactive; KCC2 mod: 21; 14-3-3 Bad PPI: inactive; KCC2 secondary: inactive; KCC2 bumet counter: 0.037; KCC2 secondary2: inactive; HEK293 Tl flux: 0.025; KCC2 retest ouab: 0.036; HEK293 Tl flux2: 0.022

What do the screens show for `Cn1c(=O)[nH]c(=O)c2c1nc(N/N=C/C(Br)=C/c1ccccc1)n2CCO`?
p47phox inh: inactive; RBBP9 inh: inactive; ROMK mod: inactive; KCC2 mod: inactive; 14-3-3 Bad PPI: inactive

Results for O=C(NC1CCN(Cc2ccccc2)CC1)c1ccc2c(c1)[nH]c(=O)n2Cc1ccc(F)cc1 ?
WT yeast gro inh: inactive; p47phox inh: inactive; RBBP9 inh: inactive; ROMK mod: inactive; KCC2 mod: inactive; 14-3-3 Bad PPI: inactive

How did COc1ccc(O)c(C(=O)CC(=O)c2ccc(F)cc2)c1 do in these assays?
WT yeast gro inh: inactive; p47phox inh: inactive; RBBP9 inh: inactive; KCC2 mod: 23; 14-3-3 Bad PPI: inactive; KCC2 secondary: inconclusive; KCC2 bumet counter: 0.07; KCC2 secondary2: inactive; HEK293 Tl flux: inconclusive; KCC2 retest ouab: 0.054; HEK293 Tl flux2: inconclusive

How did Cc1ccc(-n2c([C@@H]3C[C@H]3c3ccccc3)n[nH]c2=S)cc1 do in these assays?
WT yeast gro inh: inactive; p47phox inh: inactive; RBBP9 inh: inactive; KCC2 mod: inactive; 14-3-3 Bad PPI: inactive
